# An excerpt weighted towards active compounds, which were near 2.2% of everything screened.
# Efflux pump inh – antifungal efflux pump inhibition, Nile Red retention | S. cerevisiae Candida pump triplex | inhibition, % at 10 µM | hit rate 0.44% among 330,000 | AID 485275;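 active = plate passing quality check with inhibition over a set limit, or well fluorescence over plate mean plus 4 SD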;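 also: Nile Red retained in pooled yeast measured as flow cytometry median fluorescence; 0% = buffer negative control and 100% = Enniatin B positive control; higher means more Nile Red kept so more efflux inhibition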
# T cruzi inh – T. cruzi replication inhibition | T. cruzi beta-gal in NIH3T3, luminescence, 90 h | inhibition, % (no concentration beside the values) | hit rate 1.4% among 300,000;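 active = mean inhibition across valid replicates above about 55%, limit read from the data; inconclusive = mean below that limit but half or more replicates reach it; inactive = mean below it, under half of replicates reach it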;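 also: signal also drops with host cell toxicity which is not excluded here; 0% = plate median of DMSO wells and 100% = zero luminescence signal; higher percent means less beta-gal luminescence so fewer parasites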
#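 assay system = mouse NIH/3T3 fibroblasts infected with β-gal-expressing T. cruzi Tulahuen C4 | input = 5,000 NIH/3T3 host cells per well | buffer or medium = DMEM plus 2% FBS | timing = 3 h host attachment, then at least 90 h co-culture | measured by = GalScreen luminescence, 60 min | evaluation = luminescence reflecting intracellular parasite burden, expressed as percent inhibition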
# AI-2 QS modul – modulators of Vibrio harveyi AI-2 quorum sensing system; Vibrio harveyi JMH597 AI-2 luminescence/OD600 ratio, 9 h; stronger effect = lower value; strain lacks LuxN and CqsS sensors; 0 = neutral-control median; activity change, % at 7.5 µM; hit rate 0.4% among 300,000; AID 2094; in the data active = activity change below about -75%, passing the limit was not always enough; inconclusive = no clear call, values can overlap the other calls;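 also: luminescence divided by OD600 gain over 9 h not by final OD600 alone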
# HDAC3 inh – blocks human histone deacetylase 3. inhibition, % at 8.3 µM. AID 2718. recombinant HDAC3, fluorogenic peptide/trypsin coupled, fluorescence. hit rate 0.15% among 320,000. O15379; in the data active = inhibition above about 26%, passing the limit was not always enough; inconclusive = no clear call, values can overlap the other calls
# Target sequence (O15379 whole entry, looked up): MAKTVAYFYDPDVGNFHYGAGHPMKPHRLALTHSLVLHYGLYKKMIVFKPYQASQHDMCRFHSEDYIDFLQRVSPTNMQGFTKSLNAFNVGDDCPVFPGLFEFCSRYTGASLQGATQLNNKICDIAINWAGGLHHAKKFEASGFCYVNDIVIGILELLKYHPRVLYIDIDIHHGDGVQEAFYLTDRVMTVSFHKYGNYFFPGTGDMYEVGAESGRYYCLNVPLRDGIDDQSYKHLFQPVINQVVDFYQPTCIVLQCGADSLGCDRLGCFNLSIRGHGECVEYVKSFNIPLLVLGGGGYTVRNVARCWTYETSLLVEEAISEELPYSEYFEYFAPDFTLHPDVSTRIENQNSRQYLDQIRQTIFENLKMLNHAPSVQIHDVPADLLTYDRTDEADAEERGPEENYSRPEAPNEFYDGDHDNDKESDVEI
# PolyA inhibitor – yeast polyadenylation inhibition. S. cerevisiae SKY197-pL101 polyadenylation reporter, beta-gal luminescence; efflux-impaired pdr1/pdr3 knockout yeast; score 100 = 6 SD above DMSO. activity score, % at 12 µM. hit rate 0.02% among 300,000. AID 1875;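 active = lowest replicate activity score at least 50, where 100 means six control SD above control mean; inconclusive = lowest score under 50 but half or more replicates reach 50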;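 also: yeast exposed to compound for 9 h at 30 °C; higher score means more reporter readthrough which indicates perturbed polyadenylation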
# Yeast cmpd fluor – compound fluorescence in yeast efflux pump counter-screen. hit rate 4% among 1,700. fluorescence ratio to DMSO, % at 10 µM. S. cerevisiae AD/pABC3, flow cytometry. AID 588517. shares compounds with Efflux pump inh;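 active = fluorescence ratio to DMSO above its plate's cutoff, the plate mean ratio plus 5 SD, cut at about 210% in these data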;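 also: unstained yeast with no Nile Red so the signal is compound autofluorescence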
# Mdr1 pump inh – inhibitors of Candida albicans Mdr1 efflux pump. shares compounds with Efflux pump inh. S. cerevisiae AD/CaMDR1, Nile Red efflux, flow cytometry. inhibition, % at 10 µM. hit rate 1% among 1,700. AID 588518; in the data active = inhibition above about 26%;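 also: 0% = DMSO vehicle and 100% = reference inhibitor; higher means more Nile Red retained so more efflux inhibition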
# Cdr2 pump inh – Candida Cdr2 efflux pump inhibition. shares compounds with Efflux pump inh. S. cerevisiae AD/CaCDR2, Nile Red retention, flow cytometry. Nile Red retention ratio vs DMSO, % at 10 µM. hit rate 4% among 1,700; in the data active = Nile Red retention ratio vs DMSO above about 190%;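 also: higher ratio means more blocking of Cdr2 efflux of the dye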
# CaCdr1 efflux inh – Candida Cdr1 efflux pump inhibition. S. cerevisiae AD/CaCDR1, Nile Red efflux, flow cytometry. shares compounds with Efflux pump inh. inhibition, % at 10 µM. hit rate 1% among 1,700;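 active = inhibition above the screen-wide mean plus twice its standard deviation, cut at about 32% in these data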
# Starred values were filed as active, the others as inactive; ? = inconclusive; . = no result given; + = active, no number.
SMILES,Efflux pump inh,T cruzi inh,AI-2 QS modul,HDAC3 inh,PolyA inhibitor,Yeast cmpd fluor,Mdr1 pump inh,Cdr2 pump inh,CaCdr1 efflux inh
O=C(Nc1ccc2nc3n(c(=O)c2c1)CCCCC3)c1cc([N+](=O)[O-])ccc1F,0.7*,-45,-16,2,-25,94,0,90,0
COc1ccc(CNC(=O)C(=O)NCC2OCCN2S(=O)(=O)c2ccc(OC)cc2)cc1 (configuration not stated),-1,13,10,-6,2,101,0,98,0
Cn1c(-c2ccccc2)c(CCO)c2ccccc21,0,-4,7,-24,-11,.,.,.,.
COc1ccc(S(=O)(=O)N2CCN(CC(O)COc3ccc(CC#N)cc3)CC2)cc1OC (configuration not stated),0,6,26,9,-22,.,.,.,.
O=C(NC1CCCc2c1cnn2-c1ccccc1F)c1ccccn1 (configuration not stated),0,-12,2,1,-13,106,0,105,0
COc1ccc(C(C)=NNC(=O)c2cccc(S(=O)(=O)N3CCCC3)c2)cc1,0,.,.,1,.,.,.,.,.
Cc1ccc(C)c(OCc2cc(C(=O)N(C)Cc3nccs3)no2)c1,0,0,.,6,-6,182,1,110,1
CN(C)Cc1c(O)ccc2c1O/C(=C\C=C\c1ccccc1)C2=O,0.6*,-10,5,2,0,83,0,104,0
COc1ccccc1NC(=S)N(Cc1cccnc1)Cc1ccccc1Cl,0,-4,13,6,10,.,.,.,.
CC(C)NCCCOc1ccc(Cl)cc1Br,1.3*,34,-9,-1,0,98,0,107,0
COc1ccc(N=C2NN=C(c3ccc4c(c3)OCCO4)CS2)cc1,0,1,39,8,-1,.,.,.,.
O=C(NCCCN1CCOCC1)C(=O)N/N=C/c1ccccc1O,0.8*,-3,27,-1,5,111,0,101,0
O=C(CCc1ccccc1)NC(=S)Nc1ccc(S(=O)(=O)N2CCOCC2)cc1,8.0*,-4,-62,-2,2,104,0,99,0
CC1(C)Cc2c(cnn2-c2ccc(F)cc2)C(NC(=O)c2cnccn2)C1 (configuration not stated),6.2*,7,26,-1,7,98,0,100,0
COc1ccc(NC(=O)c2c[nH]n3c(=O)cc(C4CCN(C(=O)OC(C)(C)C)CC4)nc23)cc1Cl,1.1*,7,8,2,22,109,0,114,0
O=C(NCc1ccco1)/C(=C/C=C\c1ccccc1)NC(=O)c1ccc(Br)o1,7.6*,-8,6,9,-7,111,0,105,0
Cc1nc(S(=O)(=O)Cc2ccc(Cl)cc2)nc2c1CCC2,1.9*,3,4,-4,-22,105,0,100,0
COC(=O)[C@]1(Cc2ccccc2)N[C@H](CN(C)S(=O)(=O)c2ccc(C(C)(C)C)cc2)[C@@H]2C(=O)N(Cc3ccccc3)C(=O)[C@@H]21,0,.,.,3,.,.,.,.,.
O=C(Nc1nccs1)c1cc(-c2ccccc2)nc2ccccc12,11*,12,20,1,-27,103,0,101,0
COc1cccc(CN2CCNC(=O)C2CC(=O)N(C)CCC2CCOCC2)c1OC (configuration not stated),0,6,23,3,2,.,.,.,.
Nc1nonc1-n1nnc(C(=O)N/N=C/c2c(Cl)cccc2Cl)c1CSC1=NCCS1,0,-7,34,-3,28,80,0,89,0
COCC(=O)N/N=C(\C)CC(=O)NCc1ccco1,0,-21,22,7,12,.,.,.,.
Cn1c(N)c(C(=O)COC(=O)c2ccccn2)c(=O)n(C)c1=O,1.7*,4,27,0,4,99,0,96,0
O=C(Oc1c(-c2ccccc2)c(=O)n2c3c(cccc13)CC2)c1ccc(F)cc1,0.6*,-5,3,-5,-4,99,0,97,0
Cn1ccnc1SCC(=O)c1ccc2ccccc2c1,0,-3,-1,.,-10,.,.,.,.
SMILES,Efflux pump inh,T cruzi inh,AI-2 QS modul,HDAC3 inh,PolyA inhibitor,Yeast cmpd fluor,Mdr1 pump inh,Cdr2 pump inh,CaCdr1 efflux inh
CSc1oc(-c2cccs2)nc1S(=O)(=O)c1ccccc1,0,5,13,0,-14,.,.,.,.
Nc1ccn(CC(=O)NCCc2ccccn2)c(=O)n1,2.8*,.,.,-3,.,100,0,104,0
CC(C)N(C(=O)[C@H]1C[C@H](CC(=O)NCC23CC4CC(CC(C4)C2)C3)C(=O)N2CCc3c([nH]c4cc(CCC(=O)N(C)C)ccc34)[C@]12C)C(C)C,1,.,.,.,.,.,.,.,.
Cc1ccc(C)c(-c2cc(C(=O)Nc3sc(C)c(C)c3C(N)=O)c3ccccc3n2)c1,0,29,31,-1,-11,98,0,104,0
CCCSc1nnc(N)s1,18*,-17,15,1,0,118,1,155,1
O=C(Cc1ccc(Cl)cc1)Nc1ncc([N+](=O)[O-])s1,.,94*,29,.,-10,.,.,.,.
CCOc1ccc(CCNC(=O)COC(=O)c2c(C)nn(-c3ccccc3)c2C)cc1OCC,0,21,3,-1,-10,.,.,.,.
O=C(CSC1=Nc2ccccc2C2=NC(CC(=O)N3CCN(c4ccccc4)CC3)C(=O)N12)NCC1CCCO1 (configuration not stated),0.8*,-9,16,-3,2,99,0,101,0
O=C(COc1ccc(Cl)cc1)Nc1ncc([N+](=O)[O-])s1,.,-4,16,.,5,.,.,.,.
COc1ccccc1-c1nc(C#N)c(N2CCN(C(c3ccccc3)c3ccccc3)CC2)o1,0.5*,23,5,-3,4,100,0,116,0
CN(CC1CCCN(CCc2ccc(F)cc2)C1)C(=O)CCC(N)=O (configuration not stated),0,3,-10,1,-23,.,.,.,.
O=C(/C=C/Nc1ccccc1C(=O)O)c1cccs1,0,-13,21,-1,-6,.,.,.,.
OCCN1CCN(c2cc(C(F)(F)F)nc3c(F)cccc23)CC1,0,.,2,-3,12,.,.,.,.
